In ChEMBL document CHEMBL2331542, “Synthesis and in vitro antibacterial activity of quinolone/naphthyridone derivatives containing 3-alkoxyimino-4-(methyl)aminopiperidine scaffolds” (2013):
≈ marks a conversion by molar mass, not a printed value.

How the values were obtained:
Type in all cases: functional
[1] = system: Klebsiella pneumoniae; assay: Antibacterial activity against Klebsiella pneumoniae isolate 12-4
In short: (§1)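 MIC determined in vitro by a standard technique and defined as the lowest compound concentration giving complete inhibition of bacterial growth. The Gram-positive and Gram-negative panels were tested alongside gemifloxacin, levofloxacin and ciprofloxacin reference drugs.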

[2] = system: Staphylococcus epidermidis; assay: Antibacterial activity against methicillin-resistant Staphylococcus epidermidis isolate 12-35
In short: (§2)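 MIC determined in vitro by standard techniques, defined as the lowest compound concentration giving complete inhibition of bacterial growth. Gemifloxacin, levofloxacin and ciprofloxacin were tested alongside as reference drugs.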

[3] = system: Staphylococcus aureus; assay: Antibacterial activity against methicillin-sensitive Staphylococcus aureus isolate 12-10; in short: as §1
[4] = system: Escherichia coli; assay: Antibacterial activity against Escherichia coli isolate 12-4; in short: as §1
[5] = system: Staphylococcus aureus; assay: Antibacterial activity against methicillin-resistant Staphylococcus aureus isolate 12-15; in short: as §2
[6] = system: Streptococcus pneumoniae; assay: Antibacterial activity against Streptococcus pneumoniae isolate 12-2; in short: as §1
[7] = system: Pseudomonas aeruginosa; assay: Antibacterial activity against Pseudomonas aeruginosa isolate 12-1; in short: as §1
[8] = system: Escherichia coli; assay: Antibacterial activity against Escherichia coli isolate 12-5; in short: as §1
[9] = system: Klebsiella pneumoniae; assay: Antibacterial activity against extended-spectrum beta-lactamase-producing Klebsiella pneumoniae isolate 12-1; in short: as §1
[10] = system: Staphylococcus epidermidis; assay: Antibacterial activity against methicillin-resistant Staphylococcus epidermidis isolate 12-5; in short: as §2
[11] = system: Pseudomonas aeruginosa; assay: Antibacterial activity against Pseudomonas aeruginosa ATCC 27853; in short: as §1
[12] = system: Klebsiella pneumoniae; assay: Antibacterial activity against extended-spectrum beta-lactamase-producing Klebsiella pneumoniae isolate 12-2; in short: as §1
[13] = system: Escherichia coli; assay: Antibacterial activity against extended-spectrum beta-lactamase-producing Escherichia coli isolate 12-1; in short: as §1
[14] = system: Klebsiella pneumoniae; assay: Antibacterial activity against Klebsiella pneumoniae isolate 12-2; in short: as §1
[15] = system: Staphylococcus epidermidis; assay: Antibacterial activity against methicillin-sensitive Staphylococcus epidermidis isolate 12-2; in short: as §1
[16] = system: Staphylococcus aureus; assay: Antibacterial activity against methicillin-sensitive Staphylococcus aureus isolate 12-7; in short: as §1
[17] = system: Staphylococcus epidermidis; assay: Antibacterial activity against methicillin-sensitive Staphylococcus epidermidis isolate 12-1; in short: as §1
[18] = system: Staphylococcus aureus; assay: Antibacterial activity against methicillin-resistant Staphylococcus aureus isolate 12-13; in short: as §2
[19] = system: Escherichia coli; assay: Antibacterial activity against extended-spectrum beta-lactamase-producing Escherichia coli isolate 12-4; in short: as §1
[20] = system: Streptococcus pneumoniae; assay: Antibacterial activity against Streptococcus pneumoniae isolate 12-5; in short: as §1
[21] = system: Escherichia coli; assay: Antibacterial activity against Escherichia coli isolate 12-1; in short: as §1
[22] = system: Staphylococcus epidermidis; assay: Antibacterial activity against methicillin-sensitive Staphylococcus epidermidis isolate 12-3; in short: as §1
[23] = system: Klebsiella pneumoniae; assay: Antibacterial activity against extended-spectrum beta-lactamase-producing Klebsiella pneumoniae isolate 12-4; in short: as §1
[24] = system: Escherichia coli; assay: Antibacterial activity against Escherichia coli ATCC 25922; in short: as §1
[25] = system: Staphylococcus epidermidis; assay: Antibacterial activity against methicillin-resistant Staphylococcus epidermidis isolate 12-33; in short: as §2
[26] = system: Escherichia coli; assay: Antibacterial activity against extended-spectrum beta-lactamase-producing Escherichia coli isolate 12-2; in short: as §1
[27] = system: Staphylococcus aureus; assay: Antibacterial activity against methicillin-resistant Staphylococcus aureus isolate 12-3; in short: as §2
[28] = system: Pseudomonas aeruginosa; assay: Antibacterial activity against Pseudomonas aeruginosa isolate 12-2; in short: as §1
[29] = system: Staphylococcus aureus; assay: Antibacterial activity against Staphylococcus aureus […]; in short: as §1
[30] = system: Staphylococcus aureus; assay: Antibacterial activity against methicillin-sensitive Staphylococcus aureus isolate 12-6; in short: as §1
[31] = system: Klebsiella pneumoniae; assay: Antibacterial activity against Klebsiella pneumoniae isolate 12-1; in short: as §1

Compound	MIC [1] [µg/mL]	MIC [2] [µg/mL]	MIC [3] [µg/mL]	MIC [4] [µg/mL]	MIC [5] [µg/mL]	MIC [6] [µg/mL]	MIC [7] [µg/mL]	MIC [8] [µg/mL]	MIC [9] [µg/mL]	MIC [10] [µg/mL]	MIC [11] [µg/mL]	MIC [12] [µg/mL]	MIC [13] [µg/mL]	MIC [14] [µg/mL]	MIC [15] [µg/mL]	MIC [16] [µg/mL]	MIC [17] [µg/mL]	MIC [18] [µg/mL]	MIC [19] [µg/mL]	MIC [20] [µg/mL]	other results
CO/N=C1\CN(c2c(F)cc3c(=O)c(C(=O)O)cn4c3c2OC[C@@H]4C)CCC1N (some centres undefined)	1 (≈ 2.47 µM)	0.5 (≈ 1.24 µM)	0.25 (≈ 0.618 µM)	> 128	1 (≈ 2.47 µM)	0.5 (≈ 1.24 µM)	16 (≈ 39.6 µM)	128 (≈ 317 µM)	0.5 (≈ 1.24 µM)	0.5 (≈ 1.24 µM)	32 (≈ 79.1 µM)	16 (≈ 39.6 µM)	128 (≈ 317 µM)	1 (≈ 2.47 µM)	1 (≈ 2.47 µM)	64 (≈ 158 µM)	0.5 (≈ 1.24 µM)	1 (≈ 2.47 µM)	16 (≈ 39.6 µM)	0.5 (≈ 1.24 µM)	MIC [21]: 4 µg/mL (≈ 9.89 µM); MIC [22]: 0.5 µg/mL (≈ 1.24 µM); MIC [23]: 128 µg/mL (≈ 317 µM); MIC [24]: 8 µg/mL (≈ 19.8 µM); MIC [25]: 0.5 µg/mL (≈ 1.24 µM); MIC [26]: > 128 µg/mL; MIC [27]: 1 µg/mL (≈ 2.47 µM); MIC [28]: 16 µg/mL (≈ 39.6 µM); MIC [29]: 0.5 µg/mL (≈ 1.24 µM); MIC [30]: 0.5 µg/mL (≈ 1.24 µM); MIC [31]: 8 µg/mL (≈ 19.8 µM)
CNC1CCN(c2c(F)cc3c(=O)c(C(=O)O)cn(C4CC4)c3c2OC)C/C1=N\OC (centres undefined)	0.5 (≈ 1.16 µM)	0.06 (≈ 0.139 µM)	0.06 (≈ 0.139 µM)	> 128	0.25 (≈ 0.578 µM)	0.125 (≈ 0.289 µM)	16 (≈ 37 µM)	128 (≈ 296 µM)	16 (≈ 37 µM)	0.06 (≈ 0.139 µM)	8 (≈ 18.5 µM)	16 (≈ 37 µM)	> 128	2 (≈ 4.62 µM)	0.5 (≈ 1.16 µM)	0.125 (≈ 0.289 µM)	0.25 (≈ 0.578 µM)	0.25 (≈ 0.578 µM)	32 (≈ 74 µM)	0.125 (≈ 0.289 µM)	MIC [21]: 4 µg/mL (≈ 9.25 µM); MIC [22]: 0.25 µg/mL (≈ 0.578 µM); MIC [23]: 0.5 µg/mL (≈ 1.16 µM); MIC [24]: 0.125 µg/mL (≈ 0.289 µM); MIC [25]: 0.125 µg/mL (≈ 0.289 µM); MIC [26]: > 128 µg/mL; MIC [27]: 0.25 µg/mL (≈ 0.578 µM); MIC [28]: 16 µg/mL (≈ 37 µM); MIC [29]: 0.25 µg/mL (≈ 0.578 µM); MIC [30]: 0.06 µg/mL (≈ 0.139 µM); MIC [31]: 1 µg/mL (≈ 2.31 µM)
CO/N=C1\CN(c2nc3c(cc2F)c(=O)c(C(=O)O)cn3C2CC2)CCC1N (centres undefined)	0.125 (≈ 0.321 µM)	2 (≈ 5.14 µM)	2 (≈ 5.14 µM)	> 128	0.25 (≈ 0.642 µM)	0.25 (≈ 0.642 µM)	8 (≈ 20.5 µM)	> 128	8 (≈ 20.5 µM)	2 (≈ 5.14 µM)	32 (≈ 82.2 µM)	8 (≈ 20.5 µM)	> 128	0.25 (≈ 0.642 µM)	2 (≈ 5.14 µM)	32 (≈ 82.2 µM)	0.5 (≈ 1.28 µM)	0.25 (≈ 0.642 µM)	32 (≈ 82.2 µM)	4 (≈ 10.3 µM)	MIC [21]: 2 µg/mL (≈ 5.14 µM); MIC [22]: 0.5 µg/mL (≈ 1.28 µM); MIC [23]: > 128 µg/mL; MIC [24]: 32 µg/mL (≈ 82.2 µM); MIC [25]: 4 µg/mL (≈ 10.3 µM); MIC [26]: 64 µg/mL (≈ 164 µM); MIC [27]: 0.25 µg/mL (≈ 0.642 µM); MIC [28]: 8 µg/mL (≈ 20.5 µM); MIC [29]: 0.25 µg/mL (≈ 0.642 µM); MIC [30]: 0.25 µg/mL (≈ 0.642 µM); MIC [31]: 0.25 µg/mL (≈ 0.642 µM)
CCO/N=C1\CN(c2nc3c(cc2F)c(=O)c(C(=O)O)cn3C2CC2)CCC1NC (centres undefined)	2 (≈ 4.79 µM)	1 (≈ 2.4 µM)	0.5 (≈ 1.2 µM)	> 128	4 (≈ 9.58 µM)	0.25 (≈ 0.599 µM)	128 (≈ 307 µM)	> 128	64 (≈ 153 µM)	1 (≈ 2.4 µM)	4 (≈ 9.58 µM)	> 128	> 128	4 (≈ 9.58 µM)	4 (≈ 9.58 µM)	32 (≈ 76.7 µM)	1 (≈ 2.4 µM)	4 (≈ 9.58 µM)	32 (≈ 76.7 µM)	0.25 (≈ 0.599 µM)	MIC [21]: 32 µg/mL (≈ 76.7 µM); MIC [22]: 1 µg/mL (≈ 2.4 µM); MIC [23]: > 128 µg/mL; MIC [24]: 4 µg/mL (≈ 9.58 µM); MIC [25]: 0.25 µg/mL (≈ 0.599 µM); MIC [26]: > 128 µg/mL; MIC [27]: 4 µg/mL (≈ 9.58 µM); MIC [28]: 128 µg/mL (≈ 307 µM); MIC [29]: 0.5 µg/mL (≈ 1.2 µM); MIC [30]: 0.25 µg/mL (≈ 0.599 µM); MIC [31]: 4 µg/mL (≈ 9.58 µM)
